Experimental data published in article PMC4531836 (Molecular imaging and biology : MIB : the official …, 2015).
Several values for one entry are separate records, joined by “and”; a condition that tells them apart may be missing. Identical values can stand only once. Entries after “also recorded” stand apart in the source; their conditions may differ.

Tests used:
Format in all cases: in vivo, human
[1] = Safety / adverse events in patients with prostate cancer; conditions: nine patients
Method in brief: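 Nine patients received about 320.6 MBq IV after 4–6 h fasting. Vital signs and ECG were recorded before dosing, with pulse oximetry during scanning. Within 2 weeks before and after, they had history, examination, CBC with differential, metabolic panel (BUN, creatinine, alkaline phosphatase, bilirubin, transaminases) and ECG. Follow-up visit or contact came within 30 days. Events were graded by NCI CTCAE.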

Radiation dosimetry = experiment: Radiation dosimetry
Method in brief: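 Four patients were analysed. Organ VOIs were drawn on longitudinal PET scans. Time-activity data were integrated by fitted single- or double-exponential functions, or numerically with single-exponential extrapolation. Residence times were scaled from CT-derived patient organ masses to reference masses. Absorbed doses used the MIRD S-value schema in OLINDA/EXM. The bladder model assumed 1.5 h voiding, and lens dose was taken as the photon dose to brain.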

[2] = Blood and plasma activity, plasma metabolites, urinary excretion
Method in brief: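 Prostate cancer patients received about 320.6 MBq by slow IV push. Venous blood was drawn from the contralateral arm after PET2, PET4 and PET5, and 0.5 ml aliquots of blood and plasma were well-counted. Urine voided after PET4 and PET5 (about 110 and 160 min) was counted. For metabolites, plasma was acetonitrile-precipitated, spiked with unlabelled reference, and run on C18 radio-HPLC in 10% acetonitrile/90% triethylammonium phosphate pH 3.2 at 2 ml/min.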

prostate cancer = experiment: PET/CT tumor uptake
Method in brief: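 Sequential PET/CT ran from injection (PET1–PET4), with PET5 at 120 min. Tumour sites were foci at PET5 with uptake above surrounding soft tissue or blood pool. SUVmax was normalised to lean body mass for up to five hottest lesions per patient, using automatic VOIs at 50% activity threshold. Tumour-to-reference ratio was lesion SUVmax over SUVmean of liver, blood pool or muscle.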

[3] = PET biodistribution in patients; conditions: visual
Method in brief: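 Patients fasted 4–6 h, then received about 320.6 MBq IV (specific activity 107.2 MBq/nmol). Mid-thigh-to-vertex 3D PET/CT with CT attenuation correction followed. Four sequential scans began at injection, at 1, 2, 4 and 4 min per bed. A fifth scan (4 min/bed) ran at 120 min. Two non-blinded nuclear-medicine readers reviewed images visually.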

In the case of `O=C(O)CCC(NC(=O)NC(CCCCNC(=O)c1ccc([18F])nc1)C(=O)O)C(=O)O` (stereo not drawn) [[^18F]DCFPyL, 2-(3-(1-carboxy-5-[(6-[^18F]fluoro-pyridine-3-carbonyl)-amino]-pentyl)-ureido)-pentanedioic acid], the “Radiotracer-related adverse events with monitored heart rate or blood pressure” value [1] is reported as “no radiotracer-related adverse events”, the Adverse events ([1]; IV bolus average 320.6 MBq) is reported as “No major radiotracer-specific adverse events; also recorded: safe to administer” and the Absorbed dose (Radiation dosimetry; Adrenals) is reported as 3.11E-02 mGy/MBq. The Res. time (Radiation dosimetry; Adrenals) was 3.16E-04 (Bq-h)/Bq, the Res. time (Radiation dosimetry; Bone marrow (spine)) was 5.52E-02 (Bq-h)/Bq and the Absorbed dose (Radiation dosimetry; Brain) was 2.19E-03 mGy/MBq. For the same compound, the Res. time (Radiation dosimetry; Brain) was 4.74E-03 (Bq-h)/Bq, the Absorbed dose (Radiation dosimetry; Breasts) was 4.57E-03 mGy/MBq and the Res. time (Radiation dosimetry; Gallbladder) was 1.18E-03 (Bq-h)/Bq. For the same compound, the Absorbed dose (Radiation dosimetry; Gallbladder wall) was 1.44E-02 mGy/MBq, the Res. time (Radiation dosimetry; Heart) was 1.98E-02 (Bq-h)/Bq and the Absorbed dose (Radiation dosimetry; Heart wall) was 1.29E-02 mGy/MBq. For the same compound, the Res. time (Radiation dosimetry; Heart wall) was 6.24E-03 (Bq-h)/Bq, the Absorbed dose (Radiation dosimetry; Kidneys) was 0.0945 mGy/MBq and 9.45E-02 mGy/MBq and the Res. time (Radiation dosimetry; Kidneys) was 2.17E-01 (Bq-h)/Bq. The Res. time (Radiation dosimetry; LLI) was 4.06E-03 (Bq-h)/Bq, the Absorbed dose (Radiation dosimetry; LLI wall) was 1.05E-02 mGy/MBq and the Absorbed dose (Radiation dosimetry; Lacrimal glands) was 3.50E-02 mGy/MBq. For the same compound, the Res. time (Radiation dosimetry; Lacrimal glands) was 3.86E-04 (Bq-h)/Bq, the Absorbed dose (Radiation dosimetry; Lens) was 1.25E-03 mGy/MBq and the Res. time (Radiation dosimetry; Lens) was 4.32E-06 (Bq-h)/Bq. For the same compound, the Absorbed dose (Radiation dosimetry; Liver) was 0.0380 mGy/MBq and 3.80E-02 mGy/MBq, the Res. time (Radiation dosimetry; Liver) was 2.60E-01 (Bq-h)/Bq and the Absorbed dose (Radiation dosimetry; Lungs) was 1.08E-02 mGy/MBq. For the same compound, the Res. time (Radiation dosimetry; Lungs) was 3.70E-02 (Bq-h)/Bq, the Absorbed dose (Radiation dosimetry; Muscle) was 6.32E-03 mGy/MBq and the Res. time (Radiation dosimetry; Muscle) was 3.07E-01 (Bq-h)/Bq. It also gave an Absorbed dose (Radiation dosimetry; Osteogenic cells) of 9.58E-03 mGy/MBq, an Absorbed dose (Radiation dosimetry; Ovaries (hypothetical, all-male cohort)) of 8.89E-03 mGy/MBq and an Absorbed dose (Radiation dosimetry; Pancreas) of 2.44E-02 mGy/MBq. The Res. time (Radiation dosimetry; Pancreas) was 3.05E-03 (Bq-h)/Bq, the Absorbed dose (Radiation dosimetry; Parotid glands) was 2.68E-02 mGy/MBq and the Res. time (Radiation dosimetry; Parotid glands) was 1.19E-02 (Bq-h)/Bq. The Absorbed dose (Radiation dosimetry; Red marrow) was 0.01 mGy/MBq and 1.04E-02 mGy/MBq, the Res. time (Radiation dosimetry; Remainder of body) was 7.11E-01 (Bq-h)/Bq and the Absorbed dose (Radiation dosimetry; Skin) was 4.05E-03 mGy/MBq. For the same compound, the Absorbed dose (Radiation dosimetry; Small intestine) was 9.13E-03 mGy/MBq, the Absorbed dose (Radiation dosimetry; Spleen) was 1.85E-02 mGy/MBq and the Res. time (Radiation dosimetry; Spleen) was 2.07E-02 (Bq-h)/Bq. For the same compound, the Res. time (Radiation dosimetry; Stomach) was 1.07E-02 (Bq-h)/Bq, the Absorbed dose (Radiation dosimetry; Stomach wall) was 1.16E-02 mGy/MBq and the Absorbed dose (Radiation dosimetry; Submandibular glands) was 0.0387 mGy/MBq and 3.87E-02 mGy/MBq. For the same compound, the Res. time (Radiation dosimetry; Submandibular glands) was 6.95E-03 (Bq-h)/Bq, the Absorbed dose (Radiation dosimetry; Testes) was 1.01E-02 mGy/MBq and the Res. time (Radiation dosimetry; Testes) was 1.76E-03 (Bq-h)/Bq. For the same compound, the Absorbed dose (Radiation dosimetry; Thymus) was 5.56E-03 mGy/MBq, the Absorbed dose (Radiation dosimetry; Thyroid) was 8.56E-03 mGy/MBq and the Res. time (Radiation dosimetry; Thyroid) was 2.34E-04 (Bq-h)/Bq. For the same compound, the Res. time (Radiation dosimetry; Total body) was 1.96E+00 (Bq-h)/Bq, the Res. time (Radiation dosimetry; ULI) was 2.20E-02 (Bq-h)/Bq and the Absorbed dose (Radiation dosimetry; ULI wall) was 1.67E-02 mGy/MBq. For the same compound, the Res. time (Radiation dosimetry; Urinary bladder contents) was 2.60E-01 (Bq-h)/Bq, the Absorbed dose (Radiation dosimetry; Urinary bladder wall, voiding interval 1.5 h) was 0.0864 mGy/MBq and 8.64E-02 mGy/MBq and the Absorbed dose (Radiation dosimetry; Uterus (hypothetical, all-male cohort)) was 1.15E-02 mGy/MBq. For the same compound, the Effective dose (Radiation dosimetry; four patients, OLINDA/EXM) was 0.0165 mSv/MBq, the “Radiation dose in the whole body and radiosensitive organs” value (Radiation dosimetry; whole body, red marrow, gonads, breasts) was ≤ 0.01 mGy/MBq and the Red cell binding ([2]; 86 and 137 min post-injection) was “non-detectable”. For the same compound, the Red cell binding ([2]; 20 min post-injection) was “negligible”, the “Average urinary excretion of the radiotracer” value ([2]; by 2 h post-injection) was 11% and the “Urinary excretion of the radiotracer, range” value ([2]; by 2 h post-injection) was 6–15%. The “Average urinary excretion of the radiotracer” value ([2]; by 3 h post-injection) was 16%, the “Urinary excretion of the radiotracer, range” value ([2]; by 3 h post-injection) was 8–21% and the “Radiotracer metabolites in plasma (radio-HPLC)” value ([2]; three patients, up to 173 min post-injection) was “all plasma activities were in the form of unmetabolized radioligand; also recorded: no metabolism”. For the same compound, the “SUVmax, individual lesions” value (prostate cancer; PET4 and PET5, approximately 1 and 2 h post-radiotracer injection) was “greater than 100”, the “SUVmax, highest uptake at a site of primary disease” value (prostate cancer; PET5 (120 min post-injection)) was 71.6 and the “SUVmax, most avid bone lesions” value (prostate cancer; PET5 (120 min post-injection)) was 102.0. The “SUVmax, most avid lymph node lesion” value (prostate cancer; PET5 (120 min post-injection)) was 100.3, the “SUVmax in putative sites of prostate cancer (highest, some lesions)” value (prostate cancer; SUVmax normalized to lean body mass) was > 100 and the “Radiotracer uptake in the brain” value [3] was “No radiotracer uptake”.
